Assay results as given in ChEMBL document CHEMBL4689842, “EUbOPEN Chemogenomics Library wave 1” (2021).

Test system: Fibroblast
Assay: Multiplex assay against human fibroblast
Assay type: toxicity, cell-based
Procedure, shortened: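 With compound added, live cells were imaged on a CQ1 microscope at 37°C and 5% CO2; staining with Hoechst33342, BioTracker Green Microtubule Cytoskeleton Dye, MitoTracker Red and Annexin V Alexa Fluor 680 had been done at seeding. The CellPathfinder machine-learning gating scheme split cells into Hoechst high-intensity objects or normal cells, normal cells into healthy, pyknosed or fragmented nuclei, and pyknosed cells into mitotic or apoptotic. The tubulin, mitochondrial-mass and membrane-permeability phenotypes are per cents of healthy-nucleus cells.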

[1] = 12 h, 1 µM, compound concentration 1 uM, replicate 1
[2] = 12 h, 1 µM, compound concentration 1 uM, replicate 2
[3] = 12 h, 10 µM, compound concentration 10 uM, replicate 1
[4] = 12 h, 10 µM, compound concentration 10 uM, replicate 2
[5] = 24 h, 1 µM, compound concentration 1 uM, replicate 1
[6] = 24 h, 1 µM, compound concentration 1 uM, replicate 2
[7] = 24 h, 10 µM, compound concentration 10 uM, replicate 1
[8] = 24 h, 10 µM, compound concentration 10 uM, replicate 2
[9] = 48 h, 1 µM, compound concentration 1 uM, replicate 1
[10] = 48 h, 1 µM, compound concentration 1 uM, replicate 2
[11] = 48 h, 10 µM, compound concentration 10 uM, replicate 1
[12] = 48 h, 10 µM, compound concentration 10 uM, replicate 2

## COc1ccc(-c2ccc3ncc4c(c3c2)n(-c2ccc(N3CCNCC3)c(C(F)(F)F)c2)c(=O)n4C)cn1.O=C(O)/C=C\C(=O)O [BGT-226]
[1]
  Population Apoptotic (%): 67%
  Population Fragmented Nuclei (%): 34%
  Population Healthy Nuclei (%): 14%
  Population Hoechst High Intensity Objects (%): 14%
  Population Membrane Permeable-Phenotype (%): 26%
  Population Mitochondria Different-Phenotype (%): 33%
  Population Mitotic Cells (%): 32%
  Population Normal (%): 85%
  Population Pyknosed Nuclei (%): 50%
  Population Tubulin-Different-Phenotype (%): 93%
  Total Cell Count: 122
[2]
  Population Apoptotic (%): 81%
  Population Fragmented Nuclei (%): 24%
  Population Healthy Nuclei (%): 45%
  Population Hoechst High Intensity Objects (%): 17%
  Population Membrane Permeable-Phenotype (%): 70%
  Population Mitochondria Different-Phenotype (%): 94%
  Population Mitotic Cells (%): 18%
  Population Normal (%): 82%
  Population Pyknosed Nuclei (%): 29%
  Population Tubulin-Different-Phenotype (%): 94%
  Total Cell Count: 45
[3]
  Population Apoptotic (%): 62%
  Population Fragmented Nuclei (%): 27%
  Population Healthy Nuclei (%): 2%
  Population Hoechst High Intensity Objects (%): 14%
  Population Membrane Permeable-Phenotype (%): 50%
  Population Mitochondria Different-Phenotype (%): 0%
  Population Mitotic Cells (%): 37%
  Population Normal (%): 85%
  Population Pyknosed Nuclei (%): 69%
  Population Tubulin-Different-Phenotype (%): 0%
  Total Cell Count: 89
[4]
  Population Apoptotic (%): 100%
  Population Fragmented Nuclei (%): 70%
  Population Healthy Nuclei (%): 9%
  Population Hoechst High Intensity Objects (%): 62%
  Population Membrane Permeable-Phenotype (%): 24%
  Population Mitochondria Different-Phenotype (%): 32%
  Population Mitotic Cells (%): 0%
  Population Normal (%): 37%
  Population Pyknosed Nuclei (%): 19%
  Population Tubulin-Different-Phenotype (%): 24%
  Total Cell Count: 675
[5]
  Population Apoptotic (%): 69%
  Population Fragmented Nuclei (%): 45%
  Population Healthy Nuclei (%): 12%
  Population Hoechst High Intensity Objects (%): 18%
  Population Membrane Permeable-Phenotype (%): 58%
  Population Mitochondria Different-Phenotype (%): 16%
  Population Mitotic Cells (%): 30%
  Population Normal (%): 81%
  Population Pyknosed Nuclei (%): 41%
  Population Tubulin-Different-Phenotype (%): 50%
  Total Cell Count: 115
[6]
  Population Apoptotic (%): 83%
  Population Fragmented Nuclei (%): 20%
  Population Healthy Nuclei (%): 40%
  Population Hoechst High Intensity Objects (%): 30%
  Population Membrane Permeable-Phenotype (%): 66%
  Population Mitochondria Different-Phenotype (%): 91%
  Population Mitotic Cells (%): 16%
  Population Normal (%): 69%
  Population Pyknosed Nuclei (%): 40%
  Population Tubulin-Different-Phenotype (%): 91%
  Total Cell Count: 43
[7]
  Population Apoptotic (%): 58%
  Population Fragmented Nuclei (%): 23%
  Population Healthy Nuclei (%): 32%
  Population Hoechst High Intensity Objects (%): 26%
  Population Membrane Permeable-Phenotype (%): 38%
  Population Mitochondria Different-Phenotype (%): 0%
  Population Mitotic Cells (%): 41%
  Population Normal (%): 73%
  Population Pyknosed Nuclei (%): 44%
  Population Tubulin-Different-Phenotype (%): 52%
  Total Cell Count: 89
[8]
  Population Apoptotic (%): 100%
  Population Fragmented Nuclei (%): 79%
  Population Healthy Nuclei (%): 10%
  Population Hoechst High Intensity Objects (%): 64%
  Population Membrane Permeable-Phenotype (%): 69%
  Population Mitochondria Different-Phenotype (%): 60%
  Population Mitotic Cells (%): 0%
  Population Normal (%): 35%
  Population Pyknosed Nuclei (%): 9%
  Population Tubulin-Different-Phenotype (%): 60%
  Total Cell Count: 614
[9]
  Population Apoptotic (%): 84%
  Population Fragmented Nuclei (%): 55%
  Population Healthy Nuclei (%): 25%
  Population Hoechst High Intensity Objects (%): 38%
  Population Membrane Permeable-Phenotype (%): 58%
  Population Mitochondria Different-Phenotype (%): 11%
  Population Mitotic Cells (%): 15%
  Population Normal (%): 61%
  Population Pyknosed Nuclei (%): 19%
  Population Tubulin-Different-Phenotype (%): 47%
  Total Cell Count: 111
[10]
  Population Apoptotic (%): 62%
  Population Fragmented Nuclei (%): 28%
  Population Healthy Nuclei (%): 59%
  Population Hoechst High Intensity Objects (%): 27%
  Population Membrane Permeable-Phenotype (%): 19%
  Population Mitochondria Different-Phenotype (%): 19%
  Population Mitotic Cells (%): 37%
  Population Normal (%): 72%
  Population Pyknosed Nuclei (%): 11%
  Population Tubulin-Different-Phenotype (%): 85%
  Total Cell Count: 188
[11]
  Population Apoptotic (%): 66%
  Population Fragmented Nuclei (%): 57%
  Population Healthy Nuclei (%): 37%
  Population Hoechst High Intensity Objects (%): 42%
  Population Membrane Permeable-Phenotype (%): 50%
  Population Mitochondria Different-Phenotype (%): 4%
  Population Mitotic Cells (%): 33%
  Population Normal (%): 57%
  Population Pyknosed Nuclei (%): 4%
  Population Tubulin-Different-Phenotype (%): 58%
  Total Cell Count: 111
[12]
  Population Apoptotic (%): 25%
  Population Fragmented Nuclei (%): 75%
  Population Healthy Nuclei (%): 17%
  Population Hoechst High Intensity Objects (%): 44%
  Population Membrane Permeable-Phenotype (%): 44%
  Population Mitochondria Different-Phenotype (%): 33%
  Population Mitotic Cells (%): 75%
  Population Normal (%): 55%
  Population Pyknosed Nuclei (%): 7%
  Population Tubulin-Different-Phenotype (%): 55%
  Total Cell Count: 94
